The text below walks through data of ChEMBL document CHEMBL4219151, “Piperidinyl Ureas Chemically Control Defective in Cullin Neddylation 1 (DCN1)-Mediated Cullin Neddylation” (J Med Chem, 2018).

≈ marks a conversion by molar mass, not a printed value.

Series [1] is described as follows: Solubility of the compound at pH 7.4 after 18 hrs by UV-spectroscopy. The format is physicochemical. The conditions noted are these: buffer. Summed up:
(§1)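 Measured in triplicate within at least one experiment; values reported as mean ± standard deviation.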

Series [2] can be described thus: Permeability of the compound at 10 uM by PAMPA. The format is ADME. The conditions noted are these: for Papp at 10 µM: PAMPA, read-out: permeability; for permeability: pampa, 10 µM. Summed up:
as §1

Series [3] concerns the target DCN1-like protein 1 (Homo sapiens, UniProt Q96GG9).

Chain of DCN1-like protein 1 (Q96GG9 whole entry): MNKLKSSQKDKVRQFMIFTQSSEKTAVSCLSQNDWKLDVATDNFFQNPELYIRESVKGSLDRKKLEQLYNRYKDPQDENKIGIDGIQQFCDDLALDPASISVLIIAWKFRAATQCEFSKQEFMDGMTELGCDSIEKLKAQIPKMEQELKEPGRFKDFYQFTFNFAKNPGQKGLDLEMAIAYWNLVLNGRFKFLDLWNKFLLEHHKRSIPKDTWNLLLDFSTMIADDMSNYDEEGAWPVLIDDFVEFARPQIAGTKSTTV

As to `CCCN1CCC(N(CC2CCCCC2)C(=O)Nc2cccc(C(F)(F)F)c2)CC1`, in series [1], the concentration in solution (solubility at 18 h) was 90 µM (≈ 38.3 µg/mL). For the same compound, in series [2], the Papp at 10 µM was over 2200 ×10⁻⁶ cm/s. Also, in series [3], half-maximal inhibition (IC50) required 2.4 µM.

The compound `O=C(Nc1cccc(C(F)(F)F)c1)N(Cc1ccccc1)C1CCN(Cc2cc[nH]n2)CC1` showed a solubility at 18 h in series [1] of 54 µM (≈ 24.7 µg/mL). Also, the Papp at 10 µM in series [2] is over 2200 ×10⁻⁶ cm/s. Also, 2.4 µM corresponded to half-maximal inhibition in series [3] (IC50).

For `CCCCCN1CCC(N(Cc2ccccc2)C(=O)Nc2cccc(C(F)(F)F)c2)CC1`, the solubility at 18 h in series [1] was 58 µM (≈ 26 µg/mL). The permeability in series [2] is recorded as 1400 ×10⁻⁶ cm/s. In series [3], the IC50 amounted to 0.66 µM.

As for `O=C(Nc1cccc(C(F)(F)F)c1)NC1CCN(Cc2ccccc2Cl)CC1`, the concentration in solution in series [1] (solubility at 18 h) came to 0.3 µM (≈ 0.124 µg/mL). In addition, in series [2], the Papp at 10 µM is 830 ×10⁻⁶ cm/s. The compound further registered an IC50 in series [3] of 28 µM.

Consider `O=C(Nc1cccc(C(F)(F)F)c1)NC1CCN(C(=O)c2ccccc2)CC1`, for which the solubility at 18 h in series [1] was determined as 2.8 µM (≈ 1.1 µg/mL). Further, in series [2], the Papp at 10 µM amounted to 910 ×10⁻⁶ cm/s. Moreover, in series [3], the half-inhibitory concentration (IC50) is over 67 µM.

Take `Cc1ccc(NC(=O)NC2CCN(Cc3ccccc3)CC2)cc1Cl`: the concentration in solution in series [1] (solubility at 18 h) came to 2.4 µM (≈ 0.859 µg/mL). For the same compound, in series [2], the Papp at 10 µM is over 2200 ×10⁻⁶ cm/s. Moreover, the IC50 in series [3] is over 67 µM.

As for `O=C(Nc1cccc(C(F)(F)F)c1)N(Cc1ccccc1)C1CCN(CC2CCCCC2)CC1`, the concentration in solution in series [1] (solubility at 18 h) came to 1.2 µM (≈ 0.568 µg/mL). Further, the Papp at 10 µM in series [2] was under 1 ×10⁻⁶ cm/s. For the same compound, the IC50 in series [3] worked out at 0.62 µM.

Turning to `CC(C)(C)CCN1CCC(N(Cc2ccccc2)C(=O)Nc2cccc(C(F)(F)F)c2)CC1`, the concentration in solution in series [1] (solubility at 18 h) came to 5.8 µM (≈ 2.68 µg/mL). Further, in series [2], the Papp at 10 µM was over 2200 ×10⁻⁶ cm/s. Also, in series [3], the 50% inhibitory concentration (IC50) stood at 0.17 µM.

In the case of `CCCN1CCC(N(Cc2ccncc2)C(=O)Nc2cccc(C(F)(F)F)c2)CC1`, the solubility at 18 h in series [1] amounted to 85 µM (≈ 35.7 µg/mL). Besides, the Papp at 10 µM in series [2] was determined as 700 ×10⁻⁶ cm/s.

`O=C(Nc1cccc(C(F)(F)F)c1)N(Cc1ccccc1)C1CCN(CC2CCCC2)CC1` registered a solubility at 18 h in series [1] of 48 µM (≈ 22.1 µg/mL). For the same compound, in series [2], the Papp at 10 µM was determined as 990 ×10⁻⁶ cm/s. This compound also displayed an IC50 in series [3] of 0.37 µM.

In the case of `O=C(Nc1cccc(C(F)(F)F)c1)NC1CCN(Cc2cccc(F)c2)CC1`, the solubility at 18 h in series [1] was found to be 50 µM (≈ 19.8 µg/mL). The Papp at 10 µM in series [2] is over 2200 ×10⁻⁶ cm/s. In series [3], the IC50 amounted to 16 µM.

`Cc1ccccc1CN1CCC(NC(=O)Nc2cccc(C(F)(F)F)c2)CC1`: in series [1], the concentration in solution (solubility at 18 h) came to 44 µM (≈ 17.2 µg/mL). This compound also showed a permeability in series [2] of 1200 ×10⁻⁶ cm/s. In addition, in series [3], the IC50 was 4 µM.

For the compound `CC(=O)O[C@H]1CN(Cc2ccccc2)CC[C@@H]1NC(=O)Nc1cccc(C(F)(F)F)c1`, half-maximal inhibition in series [3] (IC50) required 12 µM.

In series [1], `O=C(Nc1cccc(C(F)(F)F)c1)N(Cc1ccccc1)C1CCNCC1` gave a solubility at 18 h of 71 µM (≈ 26.8 µg/mL). In addition, the Papp at 10 µM in series [2] was over 2200 ×10⁻⁶ cm/s. The compound also yielded an IC50 in series [3] of 21 µM.

Regarding `CC(C)CCN1CCC(N(Cc2ccccc2)C(=O)Nc2cccc(C(F)(F)F)c2)CC1`, in series [1], the solubility at 18 h worked out at 60 µM (≈ 26.9 µg/mL). The Papp at 10 µM in series [2] was over 2200 ×10⁻⁶ cm/s. Also, half-maximal inhibition in series [3] (IC50) was put at 0.79 µM.

Consider `O=C(Nc1cccc(C(F)(F)F)c1)N(Cc1ccccc1)C1CCN(Cc2nccs2)CC1`, for which, in series [1], the concentration in solution (solubility at 18 h) came to 6.3 µM (≈ 2.99 µg/mL). For the same compound, the Papp at 10 µM in series [2] came out at 310 ×10⁻⁶ cm/s.

The compound `O=C(Nc1cccc(C(F)(F)F)c1)NC1CCN(Cc2cccc(Cl)c2)CC1` showed a solubility at 18 h in series [1] of 0.7 µM (≈ 0.288 µg/mL). For the same compound, the permeability in series [2] amounted to 1700 ×10⁻⁶ cm/s.

Regarding `CCCCS(=O)(=O)N1CCC(N(Cc2ccccc2)C(=O)Nc2cccc(C(F)(F)F)c2)CC1`, in series [1], the solubility at 18 h came out at 1 µM (≈ 0.498 µg/mL). The Papp at 10 µM in series [2] is under 1 ×10⁻⁶ cm/s.

As to `CCCC(=O)N1CCC(N(Cc2ccccc2)C(=O)Nc2cccc(C(F)(F)F)c2)CC1`, the solubility at 18 h in series [1] is under 0.1 µM. Also, the Papp at 10 µM in series [2] is over 2200 ×10⁻⁶ cm/s.

With `Cc1ccc(CN2CCC(NC(=O)Nc3cccc(C(F)(F)F)c3)CC2)cc1`, in series [1], the concentration in solution (solubility at 18 h) was 14 µM (≈ 5.48 µg/mL). For the same compound, the Papp at 10 µM in series [2] is over 2200 ×10⁻⁶ cm/s.

In turn, `COc1cccc(NC(=O)NC2CCN(Cc3ccccc3)CC2)c1` gave an IC50 in series [3] of over 67 µM.

Compound `O=C(Nc1cccc(C(F)(F)F)c1)N(Cc1ccccc1)C1CCN(Cc2cccnc2)CC1` returned a solubility at 18 h in series [1] of 30 µM (≈ 14.1 µg/mL). Moreover, the Papp at 10 µM in series [2] was over 2200 ×10⁻⁶ cm/s. In series [3], this compound registered an IC50 of 20 µM.

In series [1], `CCCN1CCC(N(CCC(C)C)C(=O)Nc2cccc(C(F)(F)F)c2)CC1` returned a solubility at 18 h of 61 µM (≈ 24.4 µg/mL). Also, the permeability in series [2] is listed as 1500 ×10⁻⁶ cm/s. Moreover, in series [3], the IC50 was 2.7 µM.

In series [1], `O=C(Nc1ccccc1)NC1CCN(Cc2ccccc2)CC1` gave a solubility at 18 h of 68 µM (≈ 21 µg/mL). The compound also registered a permeability in series [2] of 1400 ×10⁻⁶ cm/s. Moreover, the IC50 in series [3] was over 67 µM.

In series [1], `CCCN1CCC(N(CC(C)C)C(=O)Nc2cccc(C(F)(F)F)c2)CC1` had a solubility at 18 h of 96 µM (≈ 37 µg/mL). The compound further registered a permeability in series [2] of 1900 ×10⁻⁶ cm/s. Moreover, it took 5.8 µM to reach half-maximal inhibition in series [3] (IC50).

For the compound `CCCN1CCC(N(CCOC)C(=O)Nc2cccc(C(F)(F)F)c2)CC1`, the concentration in solution in series [1] (solubility at 18 h) came to 64 µM (≈ 24.8 µg/mL). The permeability in series [2] came out at 1600 ×10⁻⁶ cm/s. In addition, it took 21 µM to reach half-maximal inhibition in series [3] (IC50).

Take `O=C(Nc1cccc(-n2cccc2)c1)NC1CCN(Cc2ccccc2)CC1`: the concentration in solution in series [1] (solubility at 18 h) came to 1 µM (≈ 0.374 µg/mL). Further, the Papp at 10 µM in series [2] was found to be 930 ×10⁻⁶ cm/s. The IC50 in series [3] is over 67 µM.

Consider `O=C(Nc1cccc(C(F)(F)F)c1)NC1CCN(Cc2ccc(Cl)cc2)CC1`, for which the solubility at 18 h in series [1] was determined as 0.8 µM (≈ 0.329 µg/mL). For the same compound, the permeability in series [2] is given as 1300 ×10⁻⁶ cm/s. Besides, it took 25 µM to reach half-maximal inhibition in series [3] (IC50).

Take `O=C(Nc1cccc(C(F)(F)F)c1)N(Cc1ccccc1)C1CCN(Cc2ccc(F)cc2)CC1`: in series [1], the concentration in solution (solubility at 18 h) came to 0.9 µM (≈ 0.437 µg/mL). For the same compound, the Papp at 10 µM in series [2] was over 2200 ×10⁻⁶ cm/s. In series [3], this compound came in with an IC50 of 10 µM.

Take `CCCN1CCC(N(CCC)C(=O)Nc2cccc(C(F)(F)F)c2)CC1`: in series [1], the concentration in solution (solubility at 18 h) was 61 µM (≈ 22.7 µg/mL). The compound also had a permeability in series [2] of 1600 ×10⁻⁶ cm/s. In series [3], this compound showed an IC50 of 10 µM.

On to `O=C(Nc1cccc(C(F)(F)F)c1)N(Cc1ccccc1)C1CCN(Cc2ccccc2)CC1`, for which, in series [1], the solubility at 18 h was determined as 11 µM (≈ 5.14 µg/mL). Besides, in series [2], the Papp at 10 µM worked out at 300 ×10⁻⁶ cm/s.

Compound `O=C(Nc1cccc(I)c1)NC1CCN(Cc2ccccc2)CC1` yielded a 50% inhibitory concentration (IC50) in series [3] of over 67 µM.

The compound `O=C(Nc1cccc(C(F)(F)F)c1)N(Cc1ccccc1)C1CCN(CC2CC2)CC1` gave a solubility at 18 h in series [1] of 75 µM (≈ 32.4 µg/mL). The Papp at 10 µM in series [2] was over 2200 ×10⁻⁶ cm/s. Further, in series [3], the IC50 was found to be 0.21 µM.

`O=C(Nc1cccc(C(F)(F)F)c1)NC1CCN(Cc2ccccc2F)CC1` showed a solubility at 18 h in series [1] of 44 µM (≈ 17.4 µg/mL). In series [2], this compound gave a permeability of 1500 ×10⁻⁶ cm/s. Besides, the IC50 in series [3] came to 13 µM.

As to `O=C(Nc1cccc(C(F)(F)F)c1)N(Cc1ccccc1)C1CCN(CCC(F)(F)F)CC1`, the concentration in solution in series [1] (solubility at 18 h) was 2.3 µM (≈ 1.09 µg/mL). In series [2], the Papp at 10 µM was found to be 440 ×10⁻⁶ cm/s. Further, in series [3], half-maximal inhibition (IC50) required 23 µM.

For the compound `Cc1cccc(NC(=O)NC2CCN(Cc3ccccc3)CC2)c1`, inhibition in series [3] was half-maximal at 44 µM (IC50).

In the case of `Cn1nccc1-c1cccc(NC(=O)NC2CCN(Cc3ccccc3)CC2)c1`, the concentration in solution in series [1] (solubility at 18 h) was 78 µM (≈ 30.4 µg/mL). Moreover, in series [2], the Papp at 10 µM is over 2200 ×10⁻⁶ cm/s. In addition, the IC50 in series [3] is over 67 µM.

Turning to `CCOc1cc(CN2CCC(N(Cc3ccccc3)C(=O)Nc3cccc(C(F)(F)F)c3)CC2)cc(Cl)c1O`, the concentration in solution in series [1] (solubility at 18 h) was 0.4 µM (≈ 0.225 µg/mL). In addition, the Papp at 10 µM in series [2] was determined as 110 ×10⁻⁶ cm/s.

Regarding `CC(C)(C)CN1CCC(N(Cc2ccccc2)C(=O)Nc2cccc(C(F)(F)F)c2)CC1`, the IC50 in series [3] came to 0.96 µM.

Compound `CSc1cccc(NC(=O)NC2CCN(Cc3ccccc3)CC2)c1` came in with an IC50 in series [3] of over 67 µM.

In series [3], `O=C(Nc1ccc2c(c1)OCO2)NC1CCN(Cc2ccccc2)CC1` displayed an IC50 of over 67 µM.
